Data as given in ChEMBL document CHEMBL3593173, “Discovery of novel N-(5-(tert-butyl)isoxazol-3-yl)-N'-phenylurea analogs as potent FLT3 inhibitors and evaluation of their activity against acute myeloid leukemia in vitro and in vivo” (Bioorg Med Chem, 2015).
≈ marks a conversion by molar mass, not a printed value.

What was measured:
MV4-11 = test: Cytotoxicity against human MV4-11 cells incubated for 72 hrs by MTT assay; assay type: functional, cell-based; conditions: MV4-11, 72 h
Summary of the method: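 Leukemia cells were grown with 10% FBS at 37 °C in 5% CO₂; MV4-11 was kept in IMDM. Cells were seeded at 1–4 × 10⁴ per well, and an equal volume of medium containing increasing inhibitor concentrations was added. MTT was added for 2–4 h, formazan was dissolved in DMSO, and OD was read at 570 nm to derive IC50.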

[1] = Solubility in MeOH solution; assay type: physicochemical
[2] = Solubility in EtOH solution; assay type: physicochemical
[3] = Solubility in PBS solution; assay type: physicochemical
[4] = Solubility in water; assay type: physicochemical

SMILES	IC50 (MV4-11) [µM]	further results
CC(C)(C)c1cc(NC(=O)Nc2ccc(-c3nc4ccccc4s3)cc2)no1	0.172	
CC(C)(C)c1cc(NC(=O)Nc2ccc(-c3cn4cc(I)ccc4n3)cc2)no1	0.0985	
CC(C)(C)c1cc(NC(=O)Nc2ccc(-c3cn4ccc(Cl)cc4n3)cc2)no1	0.00591	
CC(C)(C)c1cc(NC(=O)Nc2ccc(-c3cn4ccncc4n3)cc2)no1	0.0448	
C#Cc1ccc2nc(-c3ccc(NC(=O)Nc4cc(C(C)(C)C)on4)cc3)cn2c1	0.00862	
CC(C)(C)c1cc(NC(=O)Nc2ccc(-c3cc4ccccc4o3)cc2)no1	0.195	
CC(C)(C)c1cc(NC(=O)Nc2ccc(-c3cn4cccnc4n3)cc2)no1	0.171	
Cc1ccn2cc(-c3ccc(NC(=O)Nc4cc(C(C)(C)C)on4)cc3)nc2c1	0.00079	solubility [1]: 6830 µg/mL (≈ 17.5 mM); solubility [2]: 3340 µg/mL (≈ 8.58 mM)
CC(C)(C)c1cc(NC(=O)Nc2ccc(-c3cn4c(Cl)cccc4n3)cc2)no1	0.0561	
CC(C)(C)c1cc(NC(=O)Nc2ccc(-c3cn4c(n3)sc3cc(OCCN5CCOCC5)ccc34)cc2)no1 [QUIZARTINIB]	0.00068	
CC(C)(C)c1cc(NC(=O)Nc2ccc(-c3cn4cc(F)ccc4n3)cc2)no1	0.0209	
C#Cc1ccn2cc(-c3ccc(NC(=O)Nc4cc(C(C)(C)C)on4)cc3)nc2c1	0.00346	solubility [3]: 10.2 µg/mL (≈ 0.0255 mM); solubility [4]: 26.7 µg/mL (≈ 0.0668 mM); solubility [1]: 5840 µg/mL (≈ 14.6 mM); solubility [2]: 4100 µg/mL (≈ 10.3 mM)
Cc1cccc2nc(-c3ccc(NC(=O)Nc4cc(C(C)(C)C)on4)cc3)cn12	0.0202	
CC(C)(C)c1cc(NC(=O)Nc2ccc(-c3cn4ccccc4n3)cc2)no1	0.00309	solubility [1]: 5280 µg/mL (≈ 14.1 mM); solubility [2]: 4070 µg/mL (≈ 10.8 mM)
CC(C)(C)c1cc(NC(=O)Nc2ccc(-c3cn4cc(Cl)ccc4n3)cc2)no1	0.0248	
